The test system of experiment [1] is MCF7. The experiment can be described thus: Antiproliferative activity against human MCF7 cells after 48 hrs by sulforhodamine B assay. The experiment is classed as functional, cell-based. The settings on record: MCF7, 48 h. The gist of the method:
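MCF-7 cells seeded at 5×10^4–10^5 cells/well, allowed to attach 24 h, then exposed to 0, 5, 12.5, 25 and 50 µg/mL for 48 h. Compounds were dissolved in DMSO and diluted with saline; controls got vehicle only; four wells per concentration. Cells fixed with cold 50% TCA, stained with 0.4% SRB, dye solubilised in 10 mM tris pH 10.5, OD read at 564 nm. Survival fraction = OD treated/OD control; IC50 taken from the survival-versus-concentration plot.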

In another experiment the target is DNA topoisomerase 2-beta (Homo sapiens, UniProt Q02880). The experiment can be described thus: Inhibition of human topoisomerase 2beta after 2 hrs at 37 degC by ELISA. The essentials:
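Sandwich ELISA: standard or sample incubated 2 h at 37°C, then biotin-antibody 1 h at 37°C, then HRP-avidin 1 h at 37°C, then TMB 15–30 min at 37°C in the dark. OD read at 450 nm.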

In experiment [2] the test system is MCF7. The experiment can be described thus: Induction of apoptosis in human MCF7 cells assessed as Bcl2 expression levels at 7.1 uM after 24 hrs by SYBR Green dye-based RT-PCR analysis (reference value: 538306 IU/ml). The experiment is classed as functional.
Experiment [3] concerns MCF7. The experiment can be described thus: Induction of apoptosis in human MCF7 cells assessed as active caspase3 expression levels at 7.1 uM after 24 hrs by SYBR Green dye-based RT-PCR analysis (reference value: 75 IU/ml). The experiment is classed as functional.
Experiment [4] relates to MCF7. The experiment can be described thus: Induction of apoptosis in human MCF7 cells assessed as p53 expression levels at 7.1 uM after 24 hrs by SYBR Green dye-based RT-PCR analysis (reference value: 244 IU/ml). The experiment is classed as functional.
For experiment [5], the system named is MCF7. The experiment can be described thus: Induction of apoptosis in human MCF7 cells assessed as BAX expression levels at 7.1 uM after 24 hrs by SYBR Green dye-based RT-PCR analysis (reference value: 196 IU/ml). The experiment is classed as functional.
The subject of experiment [6] is MCF7. The experiment can be described thus: Potency index, ratio of doxorubicin IC50 to compound IC50 for antiproliferative activity against human MCF7 cells. The experiment is classed as functional.
Experiment [7] concerns MCF7. The experiment can be described thus: Cell cycle arrest in human MCF7 cells assessed as accumulation at G1 phase at 7.1 uM after 24 hrs by propidium iodide staining-based flow cytometry (reference value: 66.4%). The experiment is classed as functional. The gist of the method: (§1)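 MCF-7 cells treated 24 h with 7.10 µM. Cells washed with ice-cold PBS, fixed in ice-cold 70% ethanol, resuspended with 0.1 mg/mL RNase and stained with propidium iodide. DNA content read by FACSCalibur flow cytometry to give phase distribution (pre-G1/sub-G1, G1, S, G2/M).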

The test system of experiment [8] is MCF7. The experiment can be described thus: Cell cycle arrest in human MCF7 cells assessed as increase in accumulation at G2/M phase at 7.1 uM after 24 hrs by propidium iodide staining-based flow cytometry relative to control. The experiment is classed as functional. The essentials: as §1
Background: Flow cytometry measures light scatter and fluorescence of single cells or particles in a stream.

Experiment [9] concerns the target T1, Vascular endothelial growth factor receptor 2 (Homo sapiens, UniProt P35968). The experiment can be described thus: Inhibition of human VEGFR2 after 2 hrs by ELISA. A general note: In an ELISA, binding on a coated surface is turned into a signal by an enzyme label.
The test system of experiment [10] is MCF7. The experiment can be described thus: Induction of apoptosis in human MCF7 cells assessed as necrotic cells at 7.1 uM after 24 hrs by Annexin V-FITC/propidium iodide staining based flow cytometry (reference value: 0.1%). The experiment is classed as functional.
Experiment [11] concerns MCF7. The experiment can be described thus: Cell cycle arrest in human MCF7 cells assessed as accumulation at S phase at 7.1 uM after 24 hrs by propidium iodide staining-based flow cytometry (reference value: 25.2%). The experiment is classed as functional. The essentials:
as §1

The test system of experiment [12] is MCF7. The experiment can be described thus: Induction of apoptosis in human MCF7 cells assessed as viable cells at 7.1 uM after 24 hrs by Annexin V-FITC/propidium iodide staining based flow cytometry (reference value: 99.9%). The experiment is classed as functional.
Experiment [13] deals with MCF7. The experiment can be described thus: Induction of apoptosis in human MCF7 cells assessed as late apoptotic cells at 7.1 uM after 24 hrs by Annexin V-FITC/propidium iodide staining based flow cytometry (reference value: 0.3%). The experiment is classed as functional.
For experiment [14], the target named is T1, Vascular endothelial growth factor receptor 2. The experiment can be described thus: Potency index, ratio of sorafenib IC50 to compound IC50 for inhibition of human VEGFR2.
Experiment [15] relates to MCF7. The experiment can be described thus: Cell cycle arrest in human MCF7 cells assessed as accumulation at G2/M phase at 7.1 uM after 24 hrs by propidium iodide staining-based flow cytometry (reference value: 7.2%). The experiment is classed as functional. The gist of the method: as §1
Experiment [16] concerns MCF7. The experiment can be described thus: Cell cycle arrest in human MCF7 cells assessed as accumulation at subG1 phase at 7.1 uM after 24 hrs by propidium iodide staining-based flow cytometry (reference value: 1.2%). The experiment is classed as functional. The gist of the method:
as §1

In experiment [17] the test system is MCF7. The experiment can be described thus: Induction of apoptosis in human MCF7 cells assessed as early apoptotic cells at 7.1 uM after 24 hrs by Annexin V-FITC/propidium iodide staining based flow cytometry (reference value: 0.7%). The experiment is classed as functional.
For experiment [18], the system named is MCF7. The experiment can be described thus: Induction of apoptosis in human MCF7 cells assessed as early apoptotic cells at 7.1 uM after 24 hrs by Annexin V-FITC/propidium iodide staining based flow cytometry relative to control. The experiment is classed as functional.
Experiment [19] has as its system MCF7. The experiment can be described thus: Cell cycle arrest in human MCF7 cells assessed as increase in accumulation at pre-G1 phase at 7.1 uM after 24 hrs by propidium iodide staining-based flow cytometry relative to control. The experiment is classed as functional. The essentials: as §1

Experimental findings from ChEMBL document CHEMBL4251563, “Design and synthesis of thienopyrimidine urea derivatives with potential cytotoxic and pro-apoptotic activity against breast cancer cell line MCF-7” (Eur J Med Chem, 2018) are described below.

pIC50: −log10 of the molar value.

The term pIC50 denotes −log10 of the IC50, conventionally taken in molar units. Low readings indicate a high IC50, high ones a low IC50.

Sequence of DNA topoisomerase 2-beta (Q02880 whole entry): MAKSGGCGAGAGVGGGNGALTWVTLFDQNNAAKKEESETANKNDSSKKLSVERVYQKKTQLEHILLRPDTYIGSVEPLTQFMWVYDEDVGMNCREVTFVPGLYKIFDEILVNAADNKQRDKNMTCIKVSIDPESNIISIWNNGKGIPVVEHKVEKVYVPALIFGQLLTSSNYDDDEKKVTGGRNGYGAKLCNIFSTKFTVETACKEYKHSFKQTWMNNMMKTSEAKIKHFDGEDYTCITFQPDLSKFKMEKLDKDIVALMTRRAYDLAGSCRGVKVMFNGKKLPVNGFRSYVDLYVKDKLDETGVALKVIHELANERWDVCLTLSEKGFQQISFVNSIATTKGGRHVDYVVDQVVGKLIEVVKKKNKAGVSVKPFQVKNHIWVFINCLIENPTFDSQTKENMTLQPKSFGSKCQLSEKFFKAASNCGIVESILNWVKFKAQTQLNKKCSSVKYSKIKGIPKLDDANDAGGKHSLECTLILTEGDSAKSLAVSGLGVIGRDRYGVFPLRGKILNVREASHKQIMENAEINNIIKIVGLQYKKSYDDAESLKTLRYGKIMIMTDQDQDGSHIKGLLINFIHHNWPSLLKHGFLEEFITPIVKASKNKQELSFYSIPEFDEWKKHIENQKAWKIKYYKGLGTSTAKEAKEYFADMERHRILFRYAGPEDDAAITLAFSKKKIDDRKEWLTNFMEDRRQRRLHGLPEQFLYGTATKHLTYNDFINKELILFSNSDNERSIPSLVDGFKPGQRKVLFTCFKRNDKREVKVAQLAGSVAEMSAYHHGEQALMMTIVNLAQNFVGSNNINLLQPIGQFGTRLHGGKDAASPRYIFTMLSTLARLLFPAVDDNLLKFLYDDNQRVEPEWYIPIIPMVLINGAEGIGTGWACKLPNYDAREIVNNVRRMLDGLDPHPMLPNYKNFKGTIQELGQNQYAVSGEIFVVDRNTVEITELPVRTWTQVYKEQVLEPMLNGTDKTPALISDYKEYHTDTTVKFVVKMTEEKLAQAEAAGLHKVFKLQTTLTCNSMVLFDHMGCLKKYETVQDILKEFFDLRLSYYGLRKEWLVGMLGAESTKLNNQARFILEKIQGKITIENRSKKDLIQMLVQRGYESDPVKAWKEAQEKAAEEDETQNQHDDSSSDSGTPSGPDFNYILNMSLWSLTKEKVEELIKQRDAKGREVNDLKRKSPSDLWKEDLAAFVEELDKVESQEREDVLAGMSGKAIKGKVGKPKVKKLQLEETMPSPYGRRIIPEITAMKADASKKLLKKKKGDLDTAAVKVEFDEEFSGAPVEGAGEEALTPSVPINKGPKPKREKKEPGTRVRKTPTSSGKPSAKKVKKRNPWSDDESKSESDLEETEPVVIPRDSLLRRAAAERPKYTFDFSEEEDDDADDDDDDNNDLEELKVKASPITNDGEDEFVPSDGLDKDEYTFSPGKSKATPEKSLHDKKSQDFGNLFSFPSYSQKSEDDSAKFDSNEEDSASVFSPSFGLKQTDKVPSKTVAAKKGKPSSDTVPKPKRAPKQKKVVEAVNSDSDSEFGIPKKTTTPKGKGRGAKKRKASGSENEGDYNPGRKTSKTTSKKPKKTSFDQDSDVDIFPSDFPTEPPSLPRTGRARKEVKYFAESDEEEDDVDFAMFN
T1 sequence (P35968 whole entry): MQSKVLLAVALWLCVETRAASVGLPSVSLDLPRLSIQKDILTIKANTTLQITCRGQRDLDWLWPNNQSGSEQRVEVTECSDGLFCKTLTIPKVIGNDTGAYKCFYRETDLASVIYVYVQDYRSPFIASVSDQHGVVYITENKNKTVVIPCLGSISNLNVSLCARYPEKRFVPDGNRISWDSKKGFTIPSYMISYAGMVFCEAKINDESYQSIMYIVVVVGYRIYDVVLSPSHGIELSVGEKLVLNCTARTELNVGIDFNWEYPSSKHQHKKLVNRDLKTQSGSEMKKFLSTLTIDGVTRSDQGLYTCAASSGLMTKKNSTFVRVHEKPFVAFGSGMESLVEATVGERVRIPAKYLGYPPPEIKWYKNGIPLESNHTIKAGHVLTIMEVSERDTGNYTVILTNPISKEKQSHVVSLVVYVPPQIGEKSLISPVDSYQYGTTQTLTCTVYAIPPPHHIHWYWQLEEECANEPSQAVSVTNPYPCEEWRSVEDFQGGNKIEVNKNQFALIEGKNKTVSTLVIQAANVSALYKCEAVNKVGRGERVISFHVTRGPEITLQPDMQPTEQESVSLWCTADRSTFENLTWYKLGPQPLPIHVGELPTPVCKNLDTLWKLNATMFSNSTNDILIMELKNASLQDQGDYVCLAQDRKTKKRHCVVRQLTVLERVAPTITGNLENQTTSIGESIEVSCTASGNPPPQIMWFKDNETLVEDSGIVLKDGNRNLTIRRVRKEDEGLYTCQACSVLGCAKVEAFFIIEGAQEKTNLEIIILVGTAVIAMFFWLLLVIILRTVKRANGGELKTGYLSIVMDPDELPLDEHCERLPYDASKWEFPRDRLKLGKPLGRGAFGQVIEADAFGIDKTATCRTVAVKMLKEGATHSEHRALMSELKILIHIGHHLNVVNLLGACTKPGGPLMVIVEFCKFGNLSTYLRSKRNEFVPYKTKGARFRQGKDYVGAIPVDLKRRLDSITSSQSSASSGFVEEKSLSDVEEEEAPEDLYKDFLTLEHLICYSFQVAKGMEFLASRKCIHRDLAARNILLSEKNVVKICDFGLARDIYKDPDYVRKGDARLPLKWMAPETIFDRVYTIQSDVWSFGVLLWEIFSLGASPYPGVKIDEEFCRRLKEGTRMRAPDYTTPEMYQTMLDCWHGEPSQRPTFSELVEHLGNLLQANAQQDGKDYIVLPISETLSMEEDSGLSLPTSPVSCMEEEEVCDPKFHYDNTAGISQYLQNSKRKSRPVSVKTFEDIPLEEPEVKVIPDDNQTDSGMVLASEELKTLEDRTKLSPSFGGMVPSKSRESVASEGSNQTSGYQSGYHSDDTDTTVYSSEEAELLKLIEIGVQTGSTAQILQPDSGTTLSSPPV

`S=C(Nc1ccccc1)Nc1nnc2c3c4c(sc3ncn12)CCCC4` showed a pIC50 with MCF7 [1] of 4.09.
`O=C(Nc1cccc(C(F)(F)F)c1)Nc1nnc2c3c4c(sc3ncn12)CCCC4` had a pIC50 in the experiment on MCF7 [1] of 4.16.
Same read-out and setting: the result for `O=C(NNc1ncnc2sc3c(c12)CCCC3)Nc1ccc(Cl)c(C(F)(F)F)c1` reads 4.27; that for `Cc1cccc(Cl)c1-n1c(-c2ccc(Br)cc2)co/c1=N\c1ccc(Nc2ncnc3sc4c(c23)CCCC4)cc1`, 3.63.
On the same count and under the same terms, to `O=C(NNc1ncnc2sc3c(c12)CCCC3)Nc1cccc(C(F)(F)F)c1` belongs 4.64.
In the case of `Cc1cccc(Cl)c1NC(=S)Nc1ccc(Nc2ncnc3sc4c(c23)CCCC4)cc1`, the pIC50 in the experiment on MCF7 [1] is 4.28.
The same measure, in the same setting: the result for `Cc1cccc(Cl)c1NC(=O)NNc1ncnc2sc3c(c12)CCCC3` reads 4.04; that for `O=C(NNc1ncnc2sc3c(c12)CCCC3)Nc1c(Cl)cccc1Cl`, 4.05.
The same measure, in the same setting: the result for `O=C(Nc1ccc(Nc2ncnc3sc4c(c23)CCCC4)cc1)Nc1c(Cl)cccc1Cl` reads 3.99; that for `O=C(Nc1ccc(Nc2ncnc3sc4c(c23)CCCC4)cc1)Nc1cccc(C(F)(F)F)c1`, 4.29.
Turning to `S=C(Nc1ccccc1)Nc1ccc(Nc2ncnc3sc4c(c23)CCCC4)cc1`, in the experiment on MCF7 [1], the pIC50 was 4.32.
On the same count and under the same terms, the result for `Cc1cccc(Cl)c1NC(=O)Nc1nnc2c3c4c(sc3ncn12)CCCC4` reads 4.54.
`COc1cccc2c1C(=O)c1c(O)c3c(c(O)c1C2=O)C[C@@](O)(C(=O)CO)C[C@@H]3O[C@H]1C[C@H](N)[C@H](O)[C@H](C)O1` [DOXORUBICIN]: the pIC50 on DNA topoisomerase 2-beta was 5.46; with MCF7 [1], 4.97. Further, the Activity is given as 8 IU/ml in the experiment on MCF7 [2], 363940 IU/ml with MCF7 [3], 1271.6 IU/ml in the experiment with MCF7 [4] and 1824021 IU/ml in the experiment with MCF7 [5].
`O=C(Nc1ccc(Nc2ncnc3sc4c(c23)CCCC4)cc1)Nc1cc(C(F)(F)F)ccc1F` showed a pIC50 in the experiment on MCF7 [1] of 4.99. Further, in the experiment on MCF7 [6], the “Ratio IC50” value is reported as 1.03 - 1.5.
In the experiment on MCF7 [1], `Brc1ccc(-c2cs/c(=N\c3ccc(Nc4ncnc5sc6c(c45)CCCC6)cc3)n2-c2ccccc2)cc1` gave a pIC50 of 4.43.
Still for that read-out and setting: to `Cc1cccc(NC(=S)Nc2nnc3c4c5c(sc4ncn23)CCCC5)c1` belongs 4.00; to `Cc1ccc(NC(=S)Nc2ccc(Nc3ncnc4sc5c(c34)CCCC5)cc2)cc1`, 4.25; to `COc1ccc(NC(=S)Nc2ccc(Nc3ncnc4sc5c(c34)CCCC5)cc2)cc1`, 4.10.
For `S=C(Nc1ccc(Br)cc1)Nc1ccc(Nc2ncnc3sc4c(c23)CCCC4)cc1`, the pIC50 in the experiment on MCF7 [1] was 5.02. For the same compound, the “Ratio IC50” value in the experiment on MCF7 [6] is given as 1.03 - 1.5.
`O=C(NNc1ncnc2sc3c(c12)CCCC3)Nc1cc(C(F)(F)F)ccc1F` showed a pIC50 with MCF7 [1] of 4.55.
On to `O=C(Nc1ccc(Nc2ncnc3sc4c(c23)CCCC4)cc1)Nc1ccc(Cl)c(C(F)(F)F)c1`, for which the Activity with MCF7 [7] was 36.3%; with MCF7 [2], 131 IU/ml; in the experiment on MCF7 [3], 64223 IU/ml; in the experiment on MCF7 [10], 3%; with MCF7 [11] it was 29.2%; with MCF7 [12] it was 69%. Further, the Activity is recorded as 7% with MCF7 [13]; 16.3% in the experiment on MCF7 [15]; 77214 IU/ml with MCF7 [4]; 18.2% in the experiment on MCF7 [16]; 389968 IU/ml in the experiment with MCF7 [5]; 21% in the experiment with MCF7 [17]. Also, the values for the pIC50 (against DNA topoisomerase 2-beta; with MCF7 [1]; in experiment [9]) were 5.03, 5.15 and 6.70, respectively. Besides, the “fold change (FC)” value with MCF7 [8] came to 2.2; with MCF7 [18] it was 30; with MCF7 [19], 15.1. In addition, the Ratio IC50 in [14] is 2.1; in the experiment on MCF7 [6], 1.03 - 1.5.
`Cc1cccc(NC(=S)Nc2ccc(Nc3ncnc4sc5c(c34)CCCC5)cc2)c1` showed a pIC50 in the experiment on MCF7 [1] of 4.41.
`O=C(Nc1cc(C(F)(F)F)ccc1F)Nc1nnc2c3c4c(sc3ncn12)CCCC4`: the pIC50 with MCF7 [1] is 4.14.
Same read-out and setting: to `S=C(Nc1ccc(Cl)cc1)Nc1ccc(Nc2ncnc3sc4c(c23)CCCC4)cc1` belongs 4.29; to `Cc1cccc(Cl)c1NC(=O)Nc1ccc(Nc2ncnc3sc4c(c23)CCCC4)cc1`, 4.27.
